{"source": "ChEMBL document CHEMBL2424622", "about": "“Development of amino-pyrimidine inhibitors of c-Jun N-terminal kinase (JNK): kinase profiling guided optimization of a 1,2,3-benzotriazole lead” (Bioorg Med Chem Lett, 2013)", "key": {"[1]": {"molecular_target": "T1, Ephrin type-B receptor 2 (Homo sapiens) (UniProt P29323)", "T1 sequence (whole entry)": "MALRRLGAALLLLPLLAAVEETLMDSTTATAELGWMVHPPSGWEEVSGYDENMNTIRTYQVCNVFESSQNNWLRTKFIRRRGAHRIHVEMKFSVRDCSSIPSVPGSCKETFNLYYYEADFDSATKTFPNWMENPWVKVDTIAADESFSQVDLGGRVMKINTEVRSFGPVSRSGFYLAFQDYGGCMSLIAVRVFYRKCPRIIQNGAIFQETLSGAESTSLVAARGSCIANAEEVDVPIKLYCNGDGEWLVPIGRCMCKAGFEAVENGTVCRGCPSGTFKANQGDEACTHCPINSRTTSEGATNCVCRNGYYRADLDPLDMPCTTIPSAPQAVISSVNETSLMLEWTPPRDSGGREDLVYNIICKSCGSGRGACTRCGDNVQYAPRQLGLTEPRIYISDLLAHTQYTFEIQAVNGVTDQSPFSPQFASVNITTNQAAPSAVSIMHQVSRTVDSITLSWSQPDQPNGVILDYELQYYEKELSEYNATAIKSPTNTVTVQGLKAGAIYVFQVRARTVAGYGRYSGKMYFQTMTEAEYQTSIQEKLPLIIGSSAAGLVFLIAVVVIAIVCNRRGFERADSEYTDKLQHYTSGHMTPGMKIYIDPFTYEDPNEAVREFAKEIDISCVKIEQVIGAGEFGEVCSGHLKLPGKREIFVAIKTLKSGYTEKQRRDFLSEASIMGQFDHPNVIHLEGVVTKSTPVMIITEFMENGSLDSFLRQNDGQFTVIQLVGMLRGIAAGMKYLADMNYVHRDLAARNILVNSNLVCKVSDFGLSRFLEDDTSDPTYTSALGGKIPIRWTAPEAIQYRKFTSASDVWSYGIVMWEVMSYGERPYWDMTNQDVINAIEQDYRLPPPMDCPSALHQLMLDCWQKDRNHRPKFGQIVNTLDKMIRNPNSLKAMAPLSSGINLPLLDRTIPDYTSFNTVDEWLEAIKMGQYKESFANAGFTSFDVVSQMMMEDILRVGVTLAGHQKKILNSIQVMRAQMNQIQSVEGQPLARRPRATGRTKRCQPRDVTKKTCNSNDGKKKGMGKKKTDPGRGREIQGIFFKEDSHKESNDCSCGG", "assay": "Competitive binding affinity to EPHB2 (unknown origin) at 10 uM in presence of ATP relative to control", "outline": "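In vitro ATP-site competition binding assay, part of profiling against a diverse panel of 128 kinases. Each compound was tested at a single concentration of 10 µM. Kinome selectivity was summarized as S15 selectivity scores.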"}, "[2]": {"molecular_target": "RAC-gamma serine/threonine-protein kinase (Homo sapiens) (UniProt Q9Y243)", "sequence (Q9Y243 whole entry)": "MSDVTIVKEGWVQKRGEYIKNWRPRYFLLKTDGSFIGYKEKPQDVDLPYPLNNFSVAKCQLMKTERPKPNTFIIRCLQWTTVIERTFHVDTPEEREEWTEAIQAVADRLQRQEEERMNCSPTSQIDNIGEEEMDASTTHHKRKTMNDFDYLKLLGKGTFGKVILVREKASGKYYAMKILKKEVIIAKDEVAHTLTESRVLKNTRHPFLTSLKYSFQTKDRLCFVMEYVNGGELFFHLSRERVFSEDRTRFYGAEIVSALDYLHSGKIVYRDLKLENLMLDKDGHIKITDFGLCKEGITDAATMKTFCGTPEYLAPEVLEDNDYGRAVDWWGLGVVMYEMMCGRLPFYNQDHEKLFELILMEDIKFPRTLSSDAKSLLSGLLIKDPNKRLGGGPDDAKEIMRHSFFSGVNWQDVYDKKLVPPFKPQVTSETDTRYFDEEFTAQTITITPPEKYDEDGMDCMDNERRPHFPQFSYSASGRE", "assay": "Competitive binding affinity to AKT3 (unknown origin) at 10 uM in presence of ATP relative to control"}, "[3]": {"molecular_target": "Myosin light chain kinase, smooth muscle (Homo sapiens) (UniProt Q15746)", "sequence (Q15746 whole entry)": "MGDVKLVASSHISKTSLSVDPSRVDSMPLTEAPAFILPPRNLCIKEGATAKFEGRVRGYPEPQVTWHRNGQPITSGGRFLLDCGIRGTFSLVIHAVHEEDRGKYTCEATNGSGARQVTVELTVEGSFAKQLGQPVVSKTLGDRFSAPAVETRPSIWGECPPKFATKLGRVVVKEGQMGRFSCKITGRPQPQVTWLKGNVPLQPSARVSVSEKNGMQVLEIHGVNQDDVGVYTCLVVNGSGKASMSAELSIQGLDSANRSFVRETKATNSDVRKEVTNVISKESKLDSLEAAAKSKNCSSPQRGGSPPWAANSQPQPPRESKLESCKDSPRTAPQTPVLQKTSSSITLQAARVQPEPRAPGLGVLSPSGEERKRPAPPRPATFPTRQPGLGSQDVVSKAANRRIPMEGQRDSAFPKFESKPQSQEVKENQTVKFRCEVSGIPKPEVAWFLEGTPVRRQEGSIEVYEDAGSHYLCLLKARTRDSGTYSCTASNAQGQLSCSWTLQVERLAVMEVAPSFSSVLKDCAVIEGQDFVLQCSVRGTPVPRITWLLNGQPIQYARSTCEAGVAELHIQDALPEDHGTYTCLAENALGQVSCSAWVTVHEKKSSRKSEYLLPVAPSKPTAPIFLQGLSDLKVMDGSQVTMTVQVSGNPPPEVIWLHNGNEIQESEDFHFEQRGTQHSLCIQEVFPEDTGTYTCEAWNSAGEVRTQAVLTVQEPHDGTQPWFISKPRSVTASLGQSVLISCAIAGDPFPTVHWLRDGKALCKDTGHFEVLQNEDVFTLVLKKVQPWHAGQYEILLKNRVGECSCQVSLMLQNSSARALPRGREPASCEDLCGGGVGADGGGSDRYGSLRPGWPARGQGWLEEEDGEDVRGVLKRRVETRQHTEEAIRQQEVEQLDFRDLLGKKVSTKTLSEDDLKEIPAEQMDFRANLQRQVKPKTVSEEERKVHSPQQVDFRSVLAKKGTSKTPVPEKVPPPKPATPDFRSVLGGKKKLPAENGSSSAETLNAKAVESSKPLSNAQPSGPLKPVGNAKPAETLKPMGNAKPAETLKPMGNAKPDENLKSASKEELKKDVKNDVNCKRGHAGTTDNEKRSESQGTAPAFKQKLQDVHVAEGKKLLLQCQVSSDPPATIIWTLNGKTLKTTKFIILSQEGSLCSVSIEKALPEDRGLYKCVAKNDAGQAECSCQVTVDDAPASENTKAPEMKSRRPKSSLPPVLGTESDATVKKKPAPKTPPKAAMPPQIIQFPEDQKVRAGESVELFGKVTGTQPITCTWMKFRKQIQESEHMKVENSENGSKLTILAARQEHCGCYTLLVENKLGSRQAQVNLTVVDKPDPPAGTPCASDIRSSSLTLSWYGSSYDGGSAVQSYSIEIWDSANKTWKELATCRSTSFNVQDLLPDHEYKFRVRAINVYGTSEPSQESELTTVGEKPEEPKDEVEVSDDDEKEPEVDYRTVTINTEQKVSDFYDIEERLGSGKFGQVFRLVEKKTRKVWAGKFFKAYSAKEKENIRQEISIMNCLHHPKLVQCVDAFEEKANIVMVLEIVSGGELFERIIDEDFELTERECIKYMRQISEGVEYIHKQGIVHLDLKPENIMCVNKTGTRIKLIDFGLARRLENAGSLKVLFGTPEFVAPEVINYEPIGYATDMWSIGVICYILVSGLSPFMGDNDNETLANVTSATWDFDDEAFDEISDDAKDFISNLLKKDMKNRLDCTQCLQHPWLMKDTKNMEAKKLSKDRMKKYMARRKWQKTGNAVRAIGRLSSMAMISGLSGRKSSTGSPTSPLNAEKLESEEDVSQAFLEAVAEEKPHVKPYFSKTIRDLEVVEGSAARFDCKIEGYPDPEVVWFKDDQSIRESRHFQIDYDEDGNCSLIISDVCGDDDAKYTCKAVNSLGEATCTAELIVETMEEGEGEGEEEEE", "assay": "Competitive binding affinity to MLCK (unknown origin) at 10 uM in presence of ATP relative to control"}, "[4]": {"molecular_target": "T2, Serine/threonine-protein kinase D3 (Homo sapiens) (UniProt O94806)", "T2 sequence (whole entry)": "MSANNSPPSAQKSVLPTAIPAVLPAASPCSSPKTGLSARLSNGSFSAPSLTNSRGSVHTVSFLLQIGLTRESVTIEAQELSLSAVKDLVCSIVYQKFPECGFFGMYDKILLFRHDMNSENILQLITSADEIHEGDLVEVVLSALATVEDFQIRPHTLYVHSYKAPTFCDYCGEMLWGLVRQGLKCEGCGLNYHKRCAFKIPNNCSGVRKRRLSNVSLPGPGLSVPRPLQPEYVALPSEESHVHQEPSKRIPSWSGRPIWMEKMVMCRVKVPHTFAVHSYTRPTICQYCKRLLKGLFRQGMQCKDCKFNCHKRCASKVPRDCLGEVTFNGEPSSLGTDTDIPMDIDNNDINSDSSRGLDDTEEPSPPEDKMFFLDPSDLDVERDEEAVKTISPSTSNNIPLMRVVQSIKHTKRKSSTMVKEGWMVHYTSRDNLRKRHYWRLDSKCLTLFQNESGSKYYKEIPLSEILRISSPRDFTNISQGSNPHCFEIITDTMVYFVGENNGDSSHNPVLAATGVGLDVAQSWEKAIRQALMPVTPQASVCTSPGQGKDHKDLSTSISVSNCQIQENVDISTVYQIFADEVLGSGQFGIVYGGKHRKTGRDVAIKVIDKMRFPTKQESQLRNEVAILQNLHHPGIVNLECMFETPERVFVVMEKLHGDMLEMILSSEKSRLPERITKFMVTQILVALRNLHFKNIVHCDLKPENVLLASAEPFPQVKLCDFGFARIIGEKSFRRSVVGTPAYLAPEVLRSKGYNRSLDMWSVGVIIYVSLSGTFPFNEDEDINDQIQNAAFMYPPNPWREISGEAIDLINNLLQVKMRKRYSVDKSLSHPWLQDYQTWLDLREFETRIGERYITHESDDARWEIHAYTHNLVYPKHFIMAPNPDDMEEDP", "assay": "Competitive binding affinity to PRKD3 (unknown origin) at 10 uM in presence of ATP relative to control"}, "[5]": {"molecular_target": "T3, Serine/threonine-protein kinase 17B (Homo sapiens) (UniProt O94768)", "T3 sequence (whole entry)": "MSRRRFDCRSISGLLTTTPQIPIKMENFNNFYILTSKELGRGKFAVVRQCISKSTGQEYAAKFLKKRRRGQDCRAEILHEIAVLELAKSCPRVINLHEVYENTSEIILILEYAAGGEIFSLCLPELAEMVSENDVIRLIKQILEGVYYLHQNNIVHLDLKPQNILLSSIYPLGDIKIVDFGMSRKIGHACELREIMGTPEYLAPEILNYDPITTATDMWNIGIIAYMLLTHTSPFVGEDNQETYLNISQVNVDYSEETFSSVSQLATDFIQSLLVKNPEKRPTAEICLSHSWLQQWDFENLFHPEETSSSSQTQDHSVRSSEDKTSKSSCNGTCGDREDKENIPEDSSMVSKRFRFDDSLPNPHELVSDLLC", "assay": "Competitive binding affinity to STK17B (unknown origin) at 10 uM in presence of ATP relative to control"}}, "data": [{"smiles": "O[C@H]1CC[C@H](Nc2nccc(-n3ccc4ccccc43)n2)CC1", "values": [{"measurement": "inhibition", "setting": "[1]", "result": "< 50", "unit": "%"}, {"measurement": "inhibition", "setting": "[2]", "result": "< 50", "unit": "%"}, {"measurement": "inhibition", "setting": "[3]", "result": 65, "unit": "%"}, {"measurement": "inhibition", "setting": "[4]", "result": 94, "unit": "%"}]}, {"smiles": "N[C@H]1CC[C@H](Nc2nccc(-n3nnc4ccccc43)n2)CC1", "values": [{"measurement": "inhibition", "setting": "[5]", "result": 92, "unit": "%"}]}, {"smiles": "O[C@H]1CC[C@H](Nc2nccc(-n3nnc4ccccc43)n2)CC1", "values": [{"measurement": "inhibition", "setting": "[1]", "result": "< 50", "unit": "%"}, {"measurement": "inhibition", "setting": "[2]", "result": "< 50", "unit": "%"}, {"measurement": "inhibition", "setting": "[3]", "result": 88, "unit": "%"}, {"measurement": "inhibition", "setting": "[4]", "result": 100, "unit": "%"}]}, {"smiles": "O[C@H]1CC[C@H](Nc2nccc(-n3ncc4ccccc43)n2)CC1", "values": [{"measurement": "inhibition", "setting": "[1]", "result": "< 50", "unit": "%"}, {"measurement": "inhibition", "setting": "[2]", "result": "< 50", "unit": "%"}, {"measurement": "inhibition", "setting": "[3]", "result": "< 50", "unit": "%"}, {"measurement": "inhibition", "setting": "[4]", "result": 96, "unit": "%"}]}, {"smiles": "O=C([C@H]1CC[C@H](Nc2nccc(-n3nnc4ccccc43)n2)CC1)N1CCOCC1", "values": [{"measurement": "inhibition", "setting": "[5]", "result": "< 50", "unit": "%"}]}, {"smiles": "O[C@H]1CC[C@H](Nc2nccc(-c3n[nH]c4ccccc34)n2)CC1", "values": [{"measurement": "inhibition", "setting": "[1]", "result": "< 50", "unit": "%"}, {"measurement": "inhibition", "setting": "[5]", "result": 99, "unit": "%"}, {"measurement": "inhibition", "setting": "[2]", "result": "< 50", "unit": "%"}]}]}
